An excerpt weighted towards active compounds, which were near 1.9% of everything screened.
Cneo AK release: causes C. neoformans cell lysis; adenylate kinase release luminescence, 4 h; normalised: neutral wells 0, clomiphene wells 100; lysis activity, % at 15 µM; 0.2% of 360,000 active; AID 651654;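 active = mean lysis activity across replicates of at least 80%, whatever share of replicates individually reach that level; inactive = mean lysis activity below 80%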
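Test system: log-phase Cryptococcus neoformans yeast cells; Quantity: yeast cell density of 5 × 10^6 cells/mL; Buffer or medium: YPD; Doses: single compound concentration per well; Timing: 4 h at 37 °C static, read 1 h later; Measured by: AK luminescence; Read-out basis: lysis from increased AK signal; Control set: Clomiphene as positive control.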
rRNA inh HTS: inhibitors of bacterial rRNA selective over humanized ribosomes; GFP signal change (wild-type ribosome), % (concentration not given with the values); E. coli WT GFP vs humanized-ribosome RFP mutants, fluorescence, 24 h; hits give low values; DMSO median 0, no signal -100; 1.6% of 350,000 active;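 active = significant combined selectivity score with lowered wild-type GFP, culture density cut under 30%, mutant RFP and density less affected; inactive = any of these conditions unmet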
RAD52 inh: inhibitors of human RAD52 DNA annealing. inhibition, % at 18.7 µM. recombinant RAD52 DNA annealing, FRET fluorescence. 0.46% of 360,000 active. AID 651710;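 active = every replicate showing at least 50% inhibition; inconclusive = mean inhibition at least 50% but not in every replicate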
PglD inh: inhibitors of Campylobacter jejuni PglD acetyltransferase | purified PglD enzyme, DTNB colorimetric CoA detection | 0.098% of 360,000 active | AID 602405 | inhibition, % at 12.5 µM; in the data active = inhibition above about 16%, passing the limit was not always enough; inconclusive = no clear call, values can overlap the other calls
RAD54 inh: blocks human RAD54 Holliday junction branch migration. Q92698. FAM/BHQ fluorescence. inhibition, % at 10.4 µM. 0.14% of 360,000 active. AID 602329;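 active = mean normalized replicate activity at least 40 and at least half of replicates scoring 40 or more; inconclusive = only one of the two criteria met; inactive = mean below 40 and under half of replicates reaching 40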;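 also: 0% = median of neutral control wells and 100% = median of positive control wells; inhibitors cause a drop in the FAM fluorescence signal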
Target sequence (Q92698 whole entry, looked up): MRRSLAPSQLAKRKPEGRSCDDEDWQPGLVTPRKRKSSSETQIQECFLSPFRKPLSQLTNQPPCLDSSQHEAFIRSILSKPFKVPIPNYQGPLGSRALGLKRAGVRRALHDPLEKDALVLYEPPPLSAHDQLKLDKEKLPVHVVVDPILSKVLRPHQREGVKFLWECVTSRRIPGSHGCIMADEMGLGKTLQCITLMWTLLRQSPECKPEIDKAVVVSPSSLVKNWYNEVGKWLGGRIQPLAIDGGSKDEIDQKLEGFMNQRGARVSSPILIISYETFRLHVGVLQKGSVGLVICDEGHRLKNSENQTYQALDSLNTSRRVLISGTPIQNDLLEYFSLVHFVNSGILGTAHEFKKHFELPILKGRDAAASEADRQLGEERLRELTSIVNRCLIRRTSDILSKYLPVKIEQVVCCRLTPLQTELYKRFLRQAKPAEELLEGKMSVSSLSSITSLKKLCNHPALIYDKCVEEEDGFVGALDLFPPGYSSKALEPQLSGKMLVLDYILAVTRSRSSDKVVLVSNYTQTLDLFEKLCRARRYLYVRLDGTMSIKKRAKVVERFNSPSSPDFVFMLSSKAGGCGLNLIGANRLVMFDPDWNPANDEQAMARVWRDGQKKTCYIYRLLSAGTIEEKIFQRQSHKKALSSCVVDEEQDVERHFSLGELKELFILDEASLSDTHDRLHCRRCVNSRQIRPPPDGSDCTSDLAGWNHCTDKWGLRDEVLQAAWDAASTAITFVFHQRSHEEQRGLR
AID977621: growth inhibition of wild-type GFP E. coli, dose response, H69 mutant RFP, cherry-pick; AID 977621; E. coli wild-type GFP strain growth, fluorescence, 24 h; shares compounds with rRNA inh HTS; activity change, negative = inhibition at 50 µM; 1,900 tested, under 10 active;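 active = Wild-type ribosome reporter drop at least double the humanized mutant ribosome reporter drop, growth loss under a set limit; inconclusive = no clear call, values can overlap the other calls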;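 also: wild-type GFP and H69 mutant RFP strains grown together 50/50 in each well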
AID977628: growth of wild-type and h24-humanized E. coli strains – h24 mutant RFP vs wild-type GFP, cherry-pick, dose response | activity change, negative = inhibition at 50 µM | shares compounds with rRNA inh HTS | AID 977628 | 1,900 tested, under 10 active | E. coli WT GFP strain growth, fluorescence, 24 h;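 active = compound lowering the normal-ribosome reporter at least twice as much as the humanized-ribosome reporter, growth loss under a set limit; inconclusive = no clear call, values can overlap the other calls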;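 also: wild-type GFP and h24 humanized RFP strains co-cultured 1 to 1 per well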
Numbers without * were called inactive; ? = inconclusive; · = not tested or not shown.

SMILES	Cneo AK release	rRNA inh HTS	RAD52 inh	PglD inh	RAD54 inh	AID977621	AID977628
O=S(=O)(NCc1ccc2c(c1)OCO2)c1ccc2c(c1)oc1ccccc12	-1.3	-19.2*	-11.5	0.5	12.9	-17.3	·
O=C(c1cc(C(=O)N2CCOCC2)c2nc3ccccc3n2c1)c1cc(Cl)cc(Cl)c1O	·	-18.5*	-5.1	·	·	·	?
CCOC(=O)c1c(NC(=O)CN2CCC(C)CC2)sc(C)c1C	2.7	-21.2*	-5.1	-0.9	6.1	2.21	-13.9
CCn1nc(C)c(Br)c1-c1nc(CS(=O)(=O)c2ccsc2)no1	-1.7	-34.2*	-18.8	0.2	-6.2	-11.4	?
COCC(=O)N1C[C@@H](C)[C@H](OC)CN(C)C(=O)c2ccc(NC(=O)c3cnccn3)cc2OC[C@H]1C	·	2.6	·	·	·	·	·
O=C(c1cnccn1)N1CC(=O)N2[C@H](CO)[C@@H](c3ccc(C4=CCCCC4)cc3)[C@@H]2C1	·	3.2	-16.2	·	·	·	·
C[C@H](CO)N1C[C@H](C)[C@H](CN(C)S(=O)(=O)c2ccc(F)cc2)Oc2ccc(NC(=O)Nc3ccccc3)cc2C1=O	-1.0	3.3	9.6	9.0	9.1	·	·
CC(C)CCN1C(=O)c2ccccc2C1c1nnnn1Cc1ccccc1 (stereo not given)	·	-18.4	-13.9	·	·	·	·
C[C@@H]1CN([C@@H](C)CO)C(=O)c2cc(NS(C)(=O)=O)ccc2O[C@@H]1CN(C)Cc1ccc(Cl)c(Cl)c1	-6.0	-7.4	9.5	4.6	-1.0	·	·
CCOc1cc2[nH]c(=S)n(Cc3ccc(C(=O)NCCCN4CCOCC4)cc3)c(=O)c2cc1OCC	-3.4	5.7	12.8	6.0	4.8	·	·
COc1ccccc1/C=C/C(=O)N1CCOCC1	0.2	·	·	0.5	5.8	·	·
Cc1cccc(-c2ccc([C@@H]3[C@@H](CO)N4CCCCN(S(=O)(=O)c5ccccc5C)C[C@@H]34)cc2)c1	107.6*	2.1	-23.0	1.0	13.3	-5.11	-2.24
O=C(CSc1nc(C2CC2)nc2ccccc12)Nc1ccccc1N1CCOCC1	·	-17.1*	-4.3	·	·	-6.18	-7.29
CCCN1[C@@H]2Cn3c(ccc(-c4ccccc4F)c3=O)[C@H]1[C@@H](C(=O)NCc1ccccn1)[C@@H]2CO	·	5.0	-5.8	·	·	·	·
CSc1ccc(CN(C)CC(=O)NC(C)c2ccccc2)cc1 (stereo not given)	1.7	-31.0*	-6.2	-6.0	2.2	-6.8	·
C[C@H](CO)N1C[C@H](C)[C@@H](CN(C)S(C)(=O)=O)Oc2c(NC(=O)c3cnccn3)cccc2C1=O	-2.1	4.8	3.9	-4.0	1.1	·	·
N#Cc1nc(-c2ccco2)oc1NCc1ccccc1Cl	2.9	-27.1*	-7.6	-2.1	-7.1	-4.44	-11.9
Cc1cccc(OCCn2c(=O)oc3ccc(C)cc32)c1	-1.3	-26.9*	1.9	18.6	1.3	2.74	-1.28
CCCN(C)C[C@H]1OCCCC[C@H](C)Oc2ccc(NC(=O)Nc3ccc(F)cc3)cc2C(=O)N([C@@H](C)CO)C[C@H]1C	·	1.0	·	·	·	·	·
Cc1cccc(-c2ccc([C@H]3[C@H]4CN(S(=O)(=O)c5ccccc5C)CCCCN4[C@H]3CO)cc2)c1	-0.5	2.8	-14.0	-1.1	6.4	-2.8	?
COc1ccccc1NS(=O)(=O)c1cc(NC(=O)CNC(=O)c2ccccc2)ccc1C	5.0	-20.0*	-13.1	0.4	-0.8	?	·
C[C@H](CO)N1C[C@H](C)[C@@H](CN(C)C(=O)Nc2ccc3c(c2)OCO3)Oc2c(NS(=O)(=O)c3cccs3)cccc2C1=O	0.6	2.1	1.8	-3.1	4.4	·	·
O=C(NCc1cccs1)c1ccc(Cl)c(S(=O)(=O)N2CCCC2)c1	·	-19.0*	2.0	·	·	·	0.255
O=C(CN(c1ccc(F)cc1)S(=O)(=O)c1ccccc1)Nc1ccccc1C(=O)O	·	-26.6*	8.6	·	·	-12.8	·
COc1ccc(C(=O)n2cnc3ccccc32)cc1[N+](=O)[O-]	5.7	-27.1*	-9.8	-0.8	7.3	5.43	4.37
COc1ccc2c3c([nH]c2c1)[C@H](CO)N(C(=O)Cc1ccccc1)CC31CN(C(=O)Cc2ccccc2)C1	·	-4.3	10.0	·	·	·	·
COc1ccc(-c2cc(C(=O)N(C)CCc3ccc(OC)c(OC)c3)c3ccccc3n2)cc1	-1.0	-24.5*	-9.5	-4.3	0.1	?	·
O=C(C[C@@H]1C[C@@H]2c3cc(NC(=O)NC4CCCC4)ccc3O[C@@H]2[C@H](CO)O1)NCCc1ccccc1	5.6	-2.6	-4.5	-2.3	6.4	·	·

From PubChem BioAssay
